Measured values: ChEMBL document CHEMBL2417457, “Octahydropyrrolo[3,4-c]pyrrole negative allosteric modulators of mGlu1” (Bioorg Med Chem Lett, 2013)
pIC50: −log10 of the molar value. Active and inactive are the calls of the source. The calls are words filed in the database; no cut-off is given here.

Assays:
[1] = target: T1, Metabotropic glutamate receptor 1 (Homo sapiens, UniProt Q13255); assay: Negative allosteric modulation of human mGlu1 receptor expressed in HEK293A TREx cells assessed as calcium flux after 45 mins; format: functional, cell-based, HEK293-A
Outline: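 HEK293A TREx cells stably expressing human mGlu1 were induced overnight with 50 ng/mL tetracycline at 37 °C. Ten-point 1:3 compound series were added for 2.3 min, then an EC20 of glutamate, then an EC80 of glutamate 1.9 min later. Ca2+ flux was read for 1.7 min. Values are the average of n ≥ 3.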
Target sequence in this assay (Q13255 whole entry): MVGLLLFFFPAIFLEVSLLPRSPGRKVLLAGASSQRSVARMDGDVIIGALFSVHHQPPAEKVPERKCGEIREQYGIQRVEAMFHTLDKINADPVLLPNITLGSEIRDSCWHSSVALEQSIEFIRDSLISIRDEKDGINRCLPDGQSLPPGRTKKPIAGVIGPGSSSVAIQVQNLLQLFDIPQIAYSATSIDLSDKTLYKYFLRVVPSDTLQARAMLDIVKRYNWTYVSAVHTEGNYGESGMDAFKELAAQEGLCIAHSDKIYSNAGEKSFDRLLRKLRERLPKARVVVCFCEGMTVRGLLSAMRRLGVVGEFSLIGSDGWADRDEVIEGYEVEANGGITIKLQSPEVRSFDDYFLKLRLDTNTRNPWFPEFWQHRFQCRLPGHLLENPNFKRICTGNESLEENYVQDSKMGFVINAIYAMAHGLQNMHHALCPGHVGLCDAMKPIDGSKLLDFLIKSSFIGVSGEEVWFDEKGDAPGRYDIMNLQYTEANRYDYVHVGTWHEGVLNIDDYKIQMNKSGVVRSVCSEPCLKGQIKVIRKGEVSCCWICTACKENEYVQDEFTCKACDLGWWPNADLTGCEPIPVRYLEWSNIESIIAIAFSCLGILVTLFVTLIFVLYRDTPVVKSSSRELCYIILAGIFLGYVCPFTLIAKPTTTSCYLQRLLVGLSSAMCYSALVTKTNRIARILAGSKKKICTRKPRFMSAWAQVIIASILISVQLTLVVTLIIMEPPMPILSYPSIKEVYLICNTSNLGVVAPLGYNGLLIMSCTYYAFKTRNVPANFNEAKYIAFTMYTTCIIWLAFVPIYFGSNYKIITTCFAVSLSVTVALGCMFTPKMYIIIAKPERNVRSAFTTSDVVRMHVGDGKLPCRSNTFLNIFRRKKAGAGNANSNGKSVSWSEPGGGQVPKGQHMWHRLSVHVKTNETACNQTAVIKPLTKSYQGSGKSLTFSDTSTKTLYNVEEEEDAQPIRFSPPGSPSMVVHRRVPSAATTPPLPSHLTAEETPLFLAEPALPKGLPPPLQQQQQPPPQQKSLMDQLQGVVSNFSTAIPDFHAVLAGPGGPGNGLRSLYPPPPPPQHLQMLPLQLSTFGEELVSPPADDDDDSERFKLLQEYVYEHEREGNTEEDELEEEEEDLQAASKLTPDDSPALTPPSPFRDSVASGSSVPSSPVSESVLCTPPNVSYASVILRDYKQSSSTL

[2] = target: T1, Metabotropic glutamate receptor 1; assay: Negative allosteric modulation of human mGlu1 receptor expressed in HEK293A TREx cells assessed as calcium flux at 30 uM after 45 mins relative to glutamate; format: functional, cell-based; details: HEK293-A
Outline: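 Tetracycline-induced HEK293A TREx cells expressing human mGlu1 were loaded with Fluo-4 for Ca2+ flux. Test compound was given at 30 μM. Response amplitude is expressed as a percentage of the maximal response to 100 μM glutamate, averaged over n ≥ 3.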
Target sequence in this assay (Q13255 19-1194 limits assumed): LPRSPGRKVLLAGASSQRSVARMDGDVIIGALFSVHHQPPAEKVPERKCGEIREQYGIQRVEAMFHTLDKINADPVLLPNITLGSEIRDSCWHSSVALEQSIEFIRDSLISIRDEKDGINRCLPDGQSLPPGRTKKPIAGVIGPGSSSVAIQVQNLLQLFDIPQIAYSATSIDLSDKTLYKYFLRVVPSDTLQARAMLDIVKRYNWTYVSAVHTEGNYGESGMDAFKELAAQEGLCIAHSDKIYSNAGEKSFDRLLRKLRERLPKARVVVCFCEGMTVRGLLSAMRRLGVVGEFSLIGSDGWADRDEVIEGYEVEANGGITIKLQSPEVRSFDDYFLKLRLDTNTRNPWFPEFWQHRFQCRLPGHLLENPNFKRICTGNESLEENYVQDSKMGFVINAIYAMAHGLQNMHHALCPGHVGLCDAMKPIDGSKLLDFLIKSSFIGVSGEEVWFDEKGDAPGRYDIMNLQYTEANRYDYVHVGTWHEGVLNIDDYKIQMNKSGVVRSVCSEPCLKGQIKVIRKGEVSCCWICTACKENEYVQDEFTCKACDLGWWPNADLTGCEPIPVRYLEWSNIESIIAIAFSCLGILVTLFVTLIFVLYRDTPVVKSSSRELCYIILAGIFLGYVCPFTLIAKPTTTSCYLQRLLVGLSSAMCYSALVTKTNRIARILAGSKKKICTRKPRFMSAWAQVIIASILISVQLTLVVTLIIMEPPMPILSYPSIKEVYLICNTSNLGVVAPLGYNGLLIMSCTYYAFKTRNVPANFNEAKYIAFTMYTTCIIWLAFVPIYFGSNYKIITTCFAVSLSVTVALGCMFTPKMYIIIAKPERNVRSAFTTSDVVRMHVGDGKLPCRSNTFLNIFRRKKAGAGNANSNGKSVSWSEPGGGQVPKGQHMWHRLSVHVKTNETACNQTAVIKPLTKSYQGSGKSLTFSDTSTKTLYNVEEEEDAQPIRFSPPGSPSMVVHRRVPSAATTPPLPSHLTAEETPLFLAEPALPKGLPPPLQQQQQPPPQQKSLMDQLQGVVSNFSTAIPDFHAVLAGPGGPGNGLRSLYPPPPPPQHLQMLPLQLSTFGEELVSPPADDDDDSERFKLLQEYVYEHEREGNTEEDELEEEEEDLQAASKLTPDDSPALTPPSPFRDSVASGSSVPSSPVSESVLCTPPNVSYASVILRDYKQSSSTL

Plasma = assay: Fraction unbound in rat plasma; format: ADME, cell-free
Outline: (§1)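 Unbound fraction was determined by equilibrium dialysis against rat plasma or rat brain homogenate.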

Cytochrome P450 2D6 = Cytochrome P450 2D6 (Homo sapiens, UniProt P10635); assay: Inhibition of CYP2D6 in human liver microsomes in presence of NADPH; format: ADME, Microsome
Cytochrome P450 2C9 = Cytochrome P450 2C9 (Homo sapiens, UniProt P11712); assay: Inhibition of CYP2C9 in human liver microsomes in presence of NADPH; format: ADME, Microsome
Cytochrome P450 1A2 = target: T2, Cytochrome P450 1A2 (Homo sapiens, UniProt P05177); assay: Inhibition of CYP1A2 in human liver microsomes in presence of NADPH; format: ADME, Microsome
T2 sequence (P05177 whole entry): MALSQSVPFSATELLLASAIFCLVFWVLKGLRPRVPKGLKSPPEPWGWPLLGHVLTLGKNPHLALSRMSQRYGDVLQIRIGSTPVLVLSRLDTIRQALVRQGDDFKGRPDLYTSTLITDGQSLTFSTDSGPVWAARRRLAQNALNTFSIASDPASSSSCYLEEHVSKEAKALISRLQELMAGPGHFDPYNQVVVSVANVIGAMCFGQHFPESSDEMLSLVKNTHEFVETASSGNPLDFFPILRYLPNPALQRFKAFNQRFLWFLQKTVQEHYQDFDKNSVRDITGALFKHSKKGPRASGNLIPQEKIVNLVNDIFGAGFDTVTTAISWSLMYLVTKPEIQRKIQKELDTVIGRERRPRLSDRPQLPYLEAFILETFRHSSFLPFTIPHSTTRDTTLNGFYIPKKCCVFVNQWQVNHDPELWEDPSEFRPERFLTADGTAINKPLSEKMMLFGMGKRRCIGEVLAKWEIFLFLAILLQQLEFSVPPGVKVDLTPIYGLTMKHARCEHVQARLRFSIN

Cytochrome P450 3A4 = Cytochrome P450 3A4 (Homo sapiens, UniProt P08684); assay: Inhibition of CYP3A4 in human liver microsomes in presence of NADPH; format: ADME, Microsome
[3] = target: T1, Metabotropic glutamate receptor 1; assay: Negative allosteric modulation of human mGlu1 receptor up to 30 uM
[4] = target: Sigma non-opioid intracellular receptor 1 (Homo sapiens) (UniProt Q99720); assay: Binding affinity to human sigma1 receptor by radioligand binding assay; details: concentration not given here
Outline: (§2)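 Compound was screened at 10 μM in a commercial radioligand binding panel of 68 GPCRs, ion channels, kinases and transporters.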

Brain = assay: Fraction unbound in rat brain; format: ADME, tissue-based; outline: as §1
Rattus norvegicus = species: Rattus norvegicus; assay: Binding affinity to rat sodium channel site 2 by radioligand binding assay; details: concentration not given here; outline: as §2
[5] = target: Metabotropic glutamate receptor 4 (Homo sapiens) (UniProt Q14833); assay: Negative allosteric modulation of mGlu4 receptor (unknown origin) by cell based assay
Outline: (§3)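 Selectivity against other mGlu subtypes was tested in cell-based functional assays with compound at 10 μM.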

[6] = target: Metabotropic glutamate receptor 2 (Homo sapiens) (UniProt Q14416); assay: Negative allosteric modulation of mGlu2 receptor (unknown origin) by cell based assay; outline: as §3
[7] = target: Kappa-type opioid receptor (Homo sapiens) (UniProt P41145); assay: Binding affinity to human kappa opioid receptor by radioligand binding assay; details: concentration not given here; outline: as §2
[8] = target: Metabotropic glutamate receptor 5 (Rattus norvegicus, UniProt P31424); assay: Negative allosteric modulation of mGlu5 receptor (unknown origin) by cell based assay
[9] = target: Metabotropic glutamate receptor 3 (Homo sapiens) (UniProt Q14832); assay: Negative allosteric modulation of mGlu3 receptor (unknown origin) by cell based assay; outline: as §3
[10] = target: Metabotropic glutamate receptor 5 (Rattus norvegicus) (UniProt P31424); assay: Negative allosteric modulation of rat mGlu5 receptor at 30 uM relative to glutamate
[11] = target: T3, 5-hydroxytryptamine receptor 3A (Homo sapiens) (UniProt P46098); assay: Binding affinity to human 5HT3 receptor by radioligand binding assay; details: concentration not given here; outline: as §2
T3 sequence (whole entry): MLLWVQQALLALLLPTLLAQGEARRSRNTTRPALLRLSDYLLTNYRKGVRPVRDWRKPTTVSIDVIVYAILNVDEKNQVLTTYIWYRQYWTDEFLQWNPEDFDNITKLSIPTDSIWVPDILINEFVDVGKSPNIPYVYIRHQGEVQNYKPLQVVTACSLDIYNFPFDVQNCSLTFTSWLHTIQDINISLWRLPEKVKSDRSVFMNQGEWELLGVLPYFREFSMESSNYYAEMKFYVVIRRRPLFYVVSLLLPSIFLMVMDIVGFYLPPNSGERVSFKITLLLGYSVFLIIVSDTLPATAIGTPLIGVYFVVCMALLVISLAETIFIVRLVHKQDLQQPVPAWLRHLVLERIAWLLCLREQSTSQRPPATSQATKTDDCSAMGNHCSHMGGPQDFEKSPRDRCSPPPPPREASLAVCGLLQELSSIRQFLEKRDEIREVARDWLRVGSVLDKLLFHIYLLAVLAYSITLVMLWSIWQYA

[12] = target: Metabotropic glutamate receptor 8 (Homo sapiens) (UniProt O00222); assay: Negative allosteric modulation of mGlu8 receptor (unknown origin) by cell based assay; outline: as §3
[13] = target: Metabotropic glutamate receptor 6 (Homo sapiens) (UniProt O15303); assay: Negative allosteric modulation of mGlu6 receptor (unknown origin) by cell based assay; outline: as §3

Cytochrome P450 3A4, sequence (P08684 whole entry): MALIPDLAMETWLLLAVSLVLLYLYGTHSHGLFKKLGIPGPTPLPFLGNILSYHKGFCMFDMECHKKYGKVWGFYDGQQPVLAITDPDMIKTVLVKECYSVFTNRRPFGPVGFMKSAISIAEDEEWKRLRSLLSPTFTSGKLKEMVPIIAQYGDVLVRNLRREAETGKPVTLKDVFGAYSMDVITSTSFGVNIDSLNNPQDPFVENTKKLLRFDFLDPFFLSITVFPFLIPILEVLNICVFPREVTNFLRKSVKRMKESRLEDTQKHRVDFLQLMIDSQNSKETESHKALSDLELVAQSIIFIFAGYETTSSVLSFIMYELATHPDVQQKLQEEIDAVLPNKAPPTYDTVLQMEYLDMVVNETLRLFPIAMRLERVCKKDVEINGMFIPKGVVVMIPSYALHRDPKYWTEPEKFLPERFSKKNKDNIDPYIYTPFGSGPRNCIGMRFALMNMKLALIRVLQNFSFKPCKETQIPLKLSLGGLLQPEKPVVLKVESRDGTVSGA
Cytochrome P450 2D6, sequence (P10635 whole entry): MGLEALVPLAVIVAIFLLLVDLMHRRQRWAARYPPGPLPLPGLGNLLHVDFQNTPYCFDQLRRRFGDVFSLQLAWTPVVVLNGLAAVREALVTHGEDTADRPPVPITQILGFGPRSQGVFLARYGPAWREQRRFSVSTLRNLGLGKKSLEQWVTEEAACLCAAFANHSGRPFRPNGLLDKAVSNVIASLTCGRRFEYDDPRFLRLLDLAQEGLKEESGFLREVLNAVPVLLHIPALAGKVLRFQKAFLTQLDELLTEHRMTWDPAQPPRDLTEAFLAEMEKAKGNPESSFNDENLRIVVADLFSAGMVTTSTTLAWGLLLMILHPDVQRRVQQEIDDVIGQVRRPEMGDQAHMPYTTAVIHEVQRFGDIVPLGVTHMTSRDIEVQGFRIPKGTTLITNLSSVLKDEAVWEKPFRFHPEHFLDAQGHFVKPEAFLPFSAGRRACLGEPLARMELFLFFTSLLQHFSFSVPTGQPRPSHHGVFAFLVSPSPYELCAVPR
Cytochrome P450 2C9, sequence (P11712 whole entry): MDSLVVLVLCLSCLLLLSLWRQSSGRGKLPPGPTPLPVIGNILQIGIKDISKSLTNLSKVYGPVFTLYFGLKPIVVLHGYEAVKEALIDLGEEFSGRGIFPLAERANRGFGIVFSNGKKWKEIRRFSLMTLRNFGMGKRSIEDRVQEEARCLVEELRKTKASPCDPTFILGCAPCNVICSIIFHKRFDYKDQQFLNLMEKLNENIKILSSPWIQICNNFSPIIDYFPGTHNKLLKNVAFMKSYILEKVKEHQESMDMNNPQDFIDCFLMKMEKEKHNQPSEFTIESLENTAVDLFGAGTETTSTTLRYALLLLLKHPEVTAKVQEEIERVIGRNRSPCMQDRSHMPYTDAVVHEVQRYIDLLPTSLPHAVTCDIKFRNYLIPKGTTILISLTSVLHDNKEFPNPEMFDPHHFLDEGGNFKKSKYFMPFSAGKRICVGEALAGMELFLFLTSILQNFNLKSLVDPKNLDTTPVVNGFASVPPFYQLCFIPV
Metabotropic glutamate receptor 5, sequence (P31424 whole entry): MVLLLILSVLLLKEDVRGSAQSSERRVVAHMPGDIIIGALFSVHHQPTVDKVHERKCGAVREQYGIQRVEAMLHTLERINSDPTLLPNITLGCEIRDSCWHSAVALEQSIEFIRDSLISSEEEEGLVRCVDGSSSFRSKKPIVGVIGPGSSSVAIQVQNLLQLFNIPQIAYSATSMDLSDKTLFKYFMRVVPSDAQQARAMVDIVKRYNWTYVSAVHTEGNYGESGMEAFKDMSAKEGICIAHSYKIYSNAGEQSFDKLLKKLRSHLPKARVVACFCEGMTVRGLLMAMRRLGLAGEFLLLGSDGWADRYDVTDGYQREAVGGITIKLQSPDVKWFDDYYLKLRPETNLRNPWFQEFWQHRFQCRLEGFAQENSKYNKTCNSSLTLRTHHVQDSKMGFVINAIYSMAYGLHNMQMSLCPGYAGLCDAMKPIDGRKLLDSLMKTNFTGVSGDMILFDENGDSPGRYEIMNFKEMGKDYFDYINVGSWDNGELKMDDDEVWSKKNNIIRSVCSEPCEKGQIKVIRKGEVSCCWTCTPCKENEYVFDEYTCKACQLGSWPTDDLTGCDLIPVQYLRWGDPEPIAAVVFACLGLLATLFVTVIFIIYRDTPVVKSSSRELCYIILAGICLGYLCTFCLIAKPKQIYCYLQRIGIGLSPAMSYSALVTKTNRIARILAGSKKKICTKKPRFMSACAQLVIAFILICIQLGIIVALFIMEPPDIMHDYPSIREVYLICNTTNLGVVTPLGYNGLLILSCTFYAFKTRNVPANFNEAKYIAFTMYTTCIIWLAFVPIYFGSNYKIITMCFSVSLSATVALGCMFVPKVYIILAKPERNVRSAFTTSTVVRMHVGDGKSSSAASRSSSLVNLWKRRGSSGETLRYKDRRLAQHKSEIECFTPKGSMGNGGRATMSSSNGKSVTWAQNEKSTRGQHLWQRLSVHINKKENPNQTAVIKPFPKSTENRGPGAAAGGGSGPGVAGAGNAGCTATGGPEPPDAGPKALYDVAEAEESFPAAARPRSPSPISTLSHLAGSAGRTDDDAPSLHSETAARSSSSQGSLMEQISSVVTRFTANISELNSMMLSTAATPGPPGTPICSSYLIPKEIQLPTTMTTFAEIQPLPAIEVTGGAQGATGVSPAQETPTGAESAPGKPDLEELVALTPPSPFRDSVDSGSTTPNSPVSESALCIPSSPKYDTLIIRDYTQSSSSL

| SMILES | pIC50 [1] | %max [2] [%] | other results |
| --- | --- | --- | --- |
| CC(C)(C)C(=O)N1C[C@@H]2CN(c3ccccn3)C[C@@H]2C1 | < 4.52 |  |  |
| O=C(N1CC2CCCC(C2)C1)N1C[C@@H]2CN(c3ccccn3)C[C@@H]2C1 | 5.72 | -1.5 |  |
| O=C(N1CC2CCC(C2)C1)N1C[C@@H]2CN(c3ccccn3)C[C@@H]2C1 |  | -5.8 |  |
| O=C(N1C[C@@H]2CN(c3ncccn3)C[C@@H]2C1)C12CC3CC(CC(C3)C1)C2 | < 5.00 | 10.3 |  |
| O=C(N1C[C@@H]2CN(c3ncccc3F)C[C@@H]2C1)C12CC3CC(CC(C3)C1)C2 | 6.00 | 2.1 |  |
| CC1(C)[C@@H]2CN(C(=O)N3C[C@@H]4CN(c5ccccn5)C[C@@H]4C3)C[C@@H]21 | 4.92 | -7.5 |  |
| O=C(CC12CC3CC(CC(C3)C1)C2)N1C[C@@H]2CN(c3ccccn3)C[C@@H]2C1 |  | 0 |  |
| N#Cc1cccnc1N1C[C@H]2CN(C(=O)C34CC5CC(CC(C5)C3)C4)C[C@H]2C1 |  | 12.2 |  |
| O=C(CC1CCCCC1)N1C[C@@H]2CN(c3ccccn3)C[C@@H]2C1 | < 5.00 | 47.6 |  |
| N#Cc1ncccc1N1C[C@H]2CN(C(=O)C34CC5CC(CC(C5)C3)C4)C[C@H]2C1 | 6.26 | 1.3 | Fu (Plasma): 4.5% |
| N#Cc1cnccc1N1C[C@H]2CN(C(=O)C34CC5CC(CC(C5)C3)C4)C[C@H]2C1 | < 5.00 | 36.8 |  |
| C[C@@H]1CN(c2cccnc2C#N)CCN1C(=O)C12CC3CC(CC(C3)C1)C2 |  |  | pIC50 (Cytochrome P450 2D6): 4.91; pIC50 (Cytochrome P450 2C9): < 4.52; pIC50 (Cytochrome P450 1A2): < 4.52; pIC50 (Cytochrome P450 3A4): 5.15 |
| O=C(N1CCC2(CCCCC2)CC1)N1C[C@@H]2CN(c3ccccn3)C[C@@H]2C1 | 6.44 | 1.5 | Fu (Plasma): 1.5% |
| O=C(N1C[C@@H]2CN(c3cnccn3)C[C@@H]2C1)C12CC3CC(CC(C3)C1)C2 | 6.17 | -1.1 | Fu (Plasma): 10.3% |
| CC(C)(C)[C@H]1CC[C@H](C(=O)N2C[C@H]3CN(c4ccccn4)C[C@H]3C2)CC1 | < 5.00 | 29.2 |  |
| CC(C)(C)CC(=O)N1C[C@@H]2CN(c3ccccn3)C[C@@H]2C1 | < 4.52 |  | Activity [3]: inactive |

| SMILES | pIC50 [1] | %max [2] [%] | other results |
| --- | --- | --- | --- |
| O=C(N1C[C@@H]2CN(c3ccccn3)C[C@@H]2C1)C12CC3CC(CC(C3)C1)C2 | 7.07 | 2.2 | inhibition [4]: 95%; pIC50 (Cytochrome P450 2D6): 4.61; Fu (Brain): 2.3%; inhibition (Rattus norvegicus): 52%; Activity [5]: inactive; Activity [6]: inactive; inhibition [7]: 60%; pIC50 (Cytochrome P450 2C9): < 4.52; pIC50 (Cytochrome P450 1A2): < 4.52; pIC50 (Cytochrome P450 3A4): 5.21; pIC50 [8]: 5.47; Activity [9]: inactive; %max [10]: 1.1%; Fu (Plasma): 2.9%; inhibition [11]: 90% |
| O=C(N1C[C@@H]2CN(c3ccccn3)C[C@@H]2C1)N1CCC2(CCCC2)C1 | 6.53 | -0.1 | pIC50 (Cytochrome P450 2D6): < 4.52; Fu (Brain): 5.1%; Activity [12]: Active; Activity [5]: inactive; Activity [6]: inactive; Activity [13]: Active; pIC50 (Cytochrome P450 2C9): < 4.52; pIC50 (Cytochrome P450 1A2): < 4.52; pIC50 (Cytochrome P450 3A4): < 4.52; pIC50 [8]: < 5.00; Activity [9]: inactive; Fu (Plasma): 9% |
| N#Cc1ccccc1N1C[C@H]2CN(C(=O)C34CC5CC(CC(C5)C3)C4)C[C@H]2C1 | 6.73 | 6.9 | Fu (Plasma): 1.4% |
| O=C(N1C[C@@H]2CN(c3nccs3)C[C@@H]2C1)C12CC3CC(CC(C3)C1)C2 | < 5.00 | 56.6 |  |
| O=C(N1CCC2(CCCC2)CC1)N1C[C@@H]2CN(c3ccccn3)C[C@@H]2C1 | 6.11 | 0.7 |  |
| O=C(N1CCCCCCC1)N1C[C@@H]2CN(c3ccccn3)C[C@@H]2C1 | < 5.00 | 23.2 |  |
| O=C(N1C[C@@H]2CN(c3ccc(F)cn3)C[C@@H]2C1)C12CC3CC(CC(C3)C1)C2 | 6.32 | 2.2 | Fu (Plasma): 1.5% |
| O=C(N1C[C@@H]2CN(c3ccncn3)C[C@@H]2C1)C12CC3CC(CC(C3)C1)C2 | < 5.00 | 25.5 |  |
| CC1(C(=O)N2C[C@@H]3CN(c4ccccn4)C[C@@H]3C2)CCCCC1 | 5.29 | 9.3 |  |
| O=C(N1C[C@@H]2CN(c3cccc(F)n3)C[C@@H]2C1)C12CC3CC(CC(C3)C1)C2 | 7.03 | 2.3 | Fu (Plasma): 1.2% |
| O=C(N1C[C@@H]2CN(c3ccccn3)C[C@@H]2C1)C12C3C4C5C3C1C5C42 (stereo partly drawn) | < 5.00 | 58.7 |  |
| N#Cc1ccncc1N1C[C@H]2CN(C(=O)C34CC5CC(CC(C5)C3)C4)C[C@H]2C1 | 6.08 | 0.1 |  |
| O=C(C1CCCCC1)N1C[C@@H]2CN(c3ccccn3)C[C@@H]2C1 | < 5.00 | 57.7 |  |
| O=C(C1CCCCCC1)N1C[C@@H]2CN(c3ccccn3)C[C@@H]2C1 | < 5.00 | 36.5 |  |
| C[C@H]1CC[C@H](C(=O)N2C[C@H]3CN(c4ccccn4)C[C@H]3C2)CC1 | < 5.00 | 37.9 |  |
